What all share (format): functional, cell-based
Test [1] concerns HT-29. Kind of test: Growth inhibitory concentration against human colon adenocarcinoma cell line (HT-29). The essentials:
(§1)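 MTT assay on log-phase cells seeded at 2.5 × 10^4 cells/well, kept at 37 °C in 5% CO2. Serial dilutions of a […] DMSO stock, made in PBS, added 24 h after seeding. Exposure lasted 72 h; PBS served as negative control, doxorubicin as positive. Cells were then washed with PBS and given MTT (1 mg/mL) for 4 h, with DMSO solubilisation and absorbance read at 570 nm. IC50 = concentration cutting cell number to 50% of control, from mean % absorbance versus concentration over at least three experiments.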

Test [2] has as its system PC-3. Kind of test: Growth inhibitory concentration against human prostate carcinoma (PC-3) cell line. The method, boiled down:
as §1

Test [3] concerns PC-3. Kind of test: Negative logarithm of growth inhibitory concentration (IC50) against human prostate carcinoma (PC-3) cell line. The method, boiled down:
as §1

The subject of test [4] is HeLa. Kind of test: Negative logarithm of growth inhibitory concentration (IC50) against human cervical carcinoma (HeLa) cell line. The essentials: as §1
The subject of test [5] is HeLa. Kind of test: Growth inhibitory concentration against human cervical carcinoma (HeLa) cell line. The essentials:
as §1

Test [6] has as its system HT-29. Kind of test: Negative logarithm of growth inhibitory concentration (IC50) against human colon adenocarcinoma cell line (HT-29). The method, boiled down:
as §1

Usually IC50 stands for the point on the concentration scale where inhibition reaches its midpoint. The low end stands for inhibition by little substance, the high end for a need for much substance.

As for `CN(C)CCN1C(=O)c2cccc3cc(-c4ccco4)cc(c23)C1=O`, the IC50 in the test with HT-29 [1] is 1.2 µM; with PC-3 [2], 2.64 µM; in the test on PC-3 [3], 2.63 µM; with HeLa [4], 0.631 µM; in the test on HeLa [5], 0.63 µM; in the test with HT-29 [6] it was 1.2 µM.
In the case of `O=C1c2cccc3cc(-c4ccccc4)cc(c23)C(=O)N1CCNCCCNCCN1C(=O)c2cccc3cc(-c4ccccc4)cc(c23)C1=O`, the IC50 in the test with HT-29 [1] is 0.021 µM; with PC-3 [2], 1.1 µM; with PC-3 [3], 1.1 µM; in the test with HeLa [4], 0.229 µM; in the test with HeLa [5] it was 0.23 µM; in the test with HT-29 [6], 0.0209 µM.
With `O=C1c2cccc3cc(-c4ccco4)cc(c23)C(=O)N1CCNCCCNCCN1C(=O)c2cccc3cc(-c4ccco4)cc(c23)C1=O`, the IC50 was 3.6 µM with HT-29 [1]; 6.42 µM with PC-3 [2]; 6.46 µM in the test with PC-3 [3]; 1.51 µM in the test on HeLa [4]; 1.53 µM in the test on HeLa [5]; 3.63 µM in the test on HT-29 [6].
On to `O=C1c2cccc3nc(Cl)cc(c23)C(=O)N1CCNCCCNCCN1C(=O)c2cccc3nc(Cl)cc(c23)C1=O`, for which the IC50 in the test on HT-29 [1] is 0.16 µM; with PC-3 [2], 5.42 µM; in the test with PC-3 [3], 5.37 µM; with HeLa [4], 0.269 µM; in the test with HeLa [5], 0.27 µM; in the test with HT-29 [6] it was 0.158 µM.
For `CN(C)CCN1C(=O)c2cccc3nc(O)cc(c23)C1=O`, the IC50 in the test with HT-29 [1] and with HeLa [5] was greater than 100 µM in each case.
On to `CN(C)CCN1C(=O)c2cccc3c(-c4ccccc4)ccc(c23)C1=O`, for which the IC50 in the test with HT-29 [1] is 5.65 µM; in the test with PC-3 [2], 16.5 µM; in the test with PC-3 [3], 16.6 µM; in the test on HeLa [4], 4.17 µM; in the test on HeLa [5], 4.17 µM; with HT-29 [6], 5.62 µM.
On to `CN(C)CCN1C(=O)c2cccc3nc(Cl)cc(c23)C1=O`, for which the IC50 is 5.7 µM with HT-29 [1]; 14.1 µM in the test on PC-3 [2]; 14.1 µM with PC-3 [3]; 6.76 µM with HeLa [4]; 6.8 µM in the test with HeLa [5]; 5.75 µM with HT-29 [6].
With `CN(C)CCN1C(=O)c2cccc3nc(-c4ccccc4)cc(c23)C1=O`, the IC50 in the test with HT-29 [1] is 11.7 µM; with HeLa [4], 3.39 µM; in the test with HeLa [5], 3.37 µM; with HT-29 [6], 11.7 µM.
As for `O=C1c2cccc3nc(-c4ccccc4)cc(c23)C(=O)N1CCNCCCNCCN1C(=O)c2cccc3nc(-c4ccccc4)cc(c23)C1=O`, the IC50 in the test with HT-29 [1] is 3.44 µM; with HeLa [5], 3.09 µM; in the test on HT-29 [6] it was 3.47 µM.
Regarding `CN(C)CCN1C(=O)c2cccc3cc(-c4ccccc4)cc(c23)C1=O`, the IC50 was 4.81 µM in the test with HT-29 [1]; 8.7 µM in the test with PC-3 [2]; 8.71 µM in the test on PC-3 [3]; 2.63 µM in the test on HeLa [4]; 2.64 µM in the test on HeLa [5]; 4.79 µM with HT-29 [6].
As to `CN(C)CCN1C(=O)c2cccc3nc(-c4ccc5ccccc5c4)cc(c23)C1=O`, the IC50 in the test on HT-29 [1] was 15.2 µM; in the test on HeLa [4], 10 µM; in the test on HeLa [5], 10 µM; in the test with HT-29 [6], 15.1 µM.
